# Bioassay records: PubChem, Sanford-Burnham Center for Chemical Genomics
# HKDC1 activator – activators of human hexokinase HKDC1; Q2TB90; recombinant HKDC1, G6PDH/diaphorase resazurin fluorescence; active compounds read low; activity change, negative = activation, % at 20 µM; 340,000 compounds, 0.056% hits; AID 493187;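 active means activation of 40% or more at 20 µM, a change of -40% or lower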
#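 system = in-house human HKDC1 enzyme, G6PDH and diaphorase coupling enzymes | amount = HKDC1 5 µg/mL | measured by = resorufin fluorescence from 100 µM resazurin, NADP 1 mM, Ex 525/Em 613 nm | times = enzyme reaction 90 min, room temperature, in dark | doses = single compound dose of 20 µM, 1% DMSO final | medium = Tris/MgCl2 buffer, pH 8.0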
# The depositor's hits bear a star. Only a sample is shown.
SMILES,HKDC1 activator
COC(=O)C1=C(C(=O)OC)SC2(S1)C(C(=O)OC)=C(C(=O)OC)Sc1c2ssc1=O,-109*
Cc1ccc2c(C)c3ccc4ccccc4c3c[n+]2c1,-53*
N#CC1=C(N)Oc2c(c(=O)sc3ccccc23)C1c1ccncc1 (configuration not stated),-58*
O=c1c2ccccc2[se]n1-c1ccccc1,-116*
O=C1CC=C2C3CC4N(CCC45c4cc(O)c(O)cc4N1C25)CC3=CCBr (configuration not stated),45
O=C(O)CC1OCC=C2CN3CCC45C6=CC(=O)C(=O)C([N+](=O)[O-])=C6NC4C1C2CC35 (configuration not stated),43
O=c1[nH]c(O)c(/C=C2/C=CC(c3cc(Cl)ccc3Cl)=N2)c(=O)[nH]1,40
Cn1c(=O)c2c(nc(N/N=C/c3c(O)n(C4CCCCC4)c(=S)[nH]c3=O)n2C)n(C)c1=O,-46*
N#CC(C#N)=Cc1ccc(C=C(C#N)C#N)cc1,38
COc1ccc(OC)c(N2C(=O)/C(=C/c3ccco3)C(=O)NC2=S)c1,82
CC[C@H](C)/C=C(C)/C=C/C1=CC2=C(Cl)C(=O)[C@@](C)(OC(C)=O)C(=O)C2=CO1,63
COC(=O)C1CN(C#N)N(c2ccc(Cl)cc2)C12c1ccccc1-c1ccccc12 (configuration not stated),87
CCn1nc(-c2ccccc2)nc2c(=O)n(C)c(=O)nc1-2,-83*
COc1ccc(/C=C2\C(=O)NC(=S)N(C)C2=O)cc1C,36
Cc1cc(/C=C2\C(=O)NC(=O)N(c3ccc(Cl)cc3)C2=O)c(C)n1-c1sc2c(c1C#N)CCCC2,69
NC(=O)c1ccc(N=Cc2c(O)n(Cc3ccco3)c(=O)[nH]c2=O)cc1,36
CCOC(=O)c1c(-n2c(C)cc(/C=C3\C(=O)NC(=O)N(C)C3=O)c2C)sc2c1CCCC2,51
O=C1C=CC(=O)C=C1,48
O=C1NC(=S)N(c2ccc(F)cc2)C(=O)/C1=C\c1ccoc1,51
